Assays:
Mus musculus [1] = assay: Toxicity in collagen-induced B10.RIII mouse arthritis model assessed as change in femur cortical thickness at 30 mg/kg, po qd for 35 days relative to 30% cremophor-treated control; type: organism-based; set-up: dose 30 mg/kg, route oral; conditions: in vivo, 840 h
Summary of the method: (§1)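 Female B10.RIII mice were immunized with porcine type II collagen in complete Freund's adjuvant, enrolled at arthritis onset (10/group), and dosed orally once daily for five weeks in 30% cremophor vehicle. Four paws were scored 1–4 (max 16), as AUC. Serum biomarkers were taken at day 35. Femur cortical thickness was measured by microCT in non-immunized, age-matched mice dosed identically.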

Mus musculus [2] = assay: Toxicity in collagen-induced B10.RIII mouse arthritis model assessed as change in femur cortical thickness at 3 mg/kg, po qd for 35 days relative to 30% cremophor-treated control; type: organism-based; set-up: dose 3 mg/kg, route oral; conditions: in vivo, 840 h; summary of the method: as §1
Mus musculus [3] = assay: Toxicity in collagen-induced B10.RIII mouse arthritis model assessed as change in femur cortical thickness at 30 mg/kg, po qd for 35 days relative to 1% methylcellulose-treated control; type: organism-based; set-up: dose 30 mg/kg, route oral; conditions: in vivo, 840 h
Summary of the method: (§2)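 Female B10.RIII mice were immunized at 12–15 weeks with porcine type II collagen emulsified in complete Freund's adjuvant (100 μg intradermal, tail base). Animals were enrolled at first arthritis signs, 10 per group, and dosed orally once daily for five weeks in 1% methylcellulose. Paws were scored 1–4 each (max 16), with AUC taken. Serum was collected at day 35. Femur cortical thickness was measured by microCT in non-immunized, age-matched mice given the same dosing.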

Mus musculus [4] = assay: Toxicity in collagen-induced B10.RIII mouse arthritis model assessed as change in femur cortical thickness at 3 mg/kg, po qd for 35 days relative to 1% methylcellulose-treated control; type: organism-based; set-up: dose 3 mg/kg, route oral; conditions: in vivo, 840 h; summary of the method: as §2
Mus musculus [5] = assay: Toxicity in collagen-induced B10.RIII mouse arthritis model assessed as change in insulin level at 30 mg/kg, po qd for 35 days relative to 30% cremophor-treated control; type: organism-based; set-up: dose 30 mg/kg, route oral; conditions: in vivo, 840 h; summary of the method: as §1
Mus musculus [6] = assay: Toxicity in collagen-induced B10.RIII mouse arthritis model assessed as change in insulin level at 3 mg/kg, po qd for 35 days relative to 30% cremophor-treated control; type: organism-based; set-up: dose 3 mg/kg, route oral; conditions: in vivo, 840 h; summary of the method: as §1
Mus musculus [7] = assay: Toxicity in collagen-induced B10.RIII mouse arthritis model assessed as change in insulin level at 30 mg/kg, po qd for 35 days relative to 1% methylcellulose-treated control; type: organism-based; set-up: dose 30 mg/kg, route oral; conditions: in vivo, 840 h; summary of the method: as §2
Mus musculus [8] = assay: Toxicity in collagen-induced B10.RIII mouse arthritis model assessed as change in insulin level at 3 mg/kg, po qd for 35 days relative to 1% methylcellulose-treated control; type: organism-based; set-up: dose 3 mg/kg, route oral; conditions: in vivo, 840 h; summary of the method: as §2
Mus musculus [9] = assay: Toxicity in collagen-induced B10.RIII mouse arthritis model assessed as change in free fatty acid level at 30 mg/kg, po qd for 35 days relative to 30% cremophor-treated control; type: organism-based; set-up: dose 30 mg/kg, route oral; conditions: in vivo, 840 h; summary of the method: as §1
Mus musculus [10] = assay: Toxicity in collagen-induced B10.RIII mouse arthritis model assessed as change in free fatty acid level at 3 mg/kg, po qd for 35 days relative to 30% cremophor-treated control; type: organism-based; set-up: dose 3 mg/kg, route oral; conditions: in vivo, 840 h; summary of the method: as §1
Mus musculus [11] = assay: Toxicity in collagen-induced B10.RIII mouse arthritis model assessed as change in free fatty acid level at 30 mg/kg, po qd for 35 days relative to 1% methylcellulose-treated control; type: organism-based; set-up: dose 30 mg/kg, route oral; conditions: in vivo, 840 h; summary of the method: as §2
Mus musculus [12] = assay: Toxicity in collagen-induced B10.RIII mouse arthritis model assessed as change in free fatty acid level at 3 mg/kg, po qd for 35 days relative to 1% methylcellulose-treated control; type: organism-based; set-up: dose 3 mg/kg, route oral; conditions: in vivo, 840 h; summary of the method: as §2
Mus musculus [13] = assay: Toxicity in collagen-induced B10.RIII mouse arthritis model assessed as change in triglyceride level at 30 mg/kg, po qd for 35 days relative to 1% methylcellulose-treated control; type: organism-based; set-up: dose 30 mg/kg, route oral; conditions: in vivo, 840 h; summary of the method: as §2
Mus musculus [14] = assay: Toxicity in collagen-induced B10.RIII mouse arthritis model assessed as change in triglyceride level at 3 mg/kg, po qd for 35 days relative to 1% methylcellulose-treated control; type: organism-based; set-up: dose 3 mg/kg, route oral; conditions: in vivo, 840 h; summary of the method: as §2
Mus musculus [15] = assay: Toxicity in collagen-induced B10.RIII mouse arthritis model assessed as change in body fat at 30 mg/kg, po qd for 35 days relative to 30% cremophor-treated control; type: organism-based; set-up: dose 30 mg/kg, route oral; conditions: in vivo, 840 h; summary of the method: as §1
Mus musculus [16] = assay: Toxicity in collagen-induced B10.RIII mouse arthritis model assessed as change in body fat at 3 mg/kg, po qd for 35 days relative to 30% cremophor-treated control; type: organism-based; set-up: dose 3 mg/kg, route oral; conditions: in vivo, 840 h; summary of the method: as §1
Mus musculus [17] = assay: Toxicity in collagen-induced B10.RIII mouse arthritis model assessed as change in body fat at 30 mg/kg, po qd for 35 days relative to 1% methylcellulose-treated control; type: organism-based; set-up: dose 30 mg/kg, route oral; conditions: in vivo, 840 h; summary of the method: as §2
Mus musculus [18] = assay: Toxicity in collagen-induced B10.RIII mouse arthritis model assessed as change in body fat at 3 mg/kg, po qd for 35 days relative to 1% methylcellulose-treated control; type: organism-based; set-up: dose 3 mg/kg, route oral; conditions: in vivo, 840 h; summary of the method: as §2
Mus musculus [19] = assay: Toxicity in collagen-induced B10.RIII mouse arthritis model assessed as change in AUC at 30 mg/kg, po qd for 35 days relative to 30% cremophor-treated control; type: organism-based; set-up: dose 30 mg/kg, route oral; conditions: in vivo, 840 h; summary of the method: as §1
Mus musculus [20] = assay: Toxicity in collagen-induced B10.RIII mouse arthritis model assessed as change in AUC at 3 mg/kg, po qd for 35 days relative to 30% cremophor-treated control; type: organism-based; set-up: dose 3 mg/kg, route oral; conditions: in vivo, 840 h; summary of the method: as §1
Mus musculus [21] = assay: Toxicity in collagen-induced B10.RIII mouse arthritis model assessed as change in AUC at 30 mg/kg, po qd for 35 days relative to 1% methylcellulose-treated control; type: organism-based; set-up: dose 30 mg/kg, route oral; conditions: in vivo, 840 h; summary of the method: as §2
Mus musculus [22] = assay: Toxicity in collagen-induced B10.RIII mouse arthritis model assessed as change in AUC at 3 mg/kg, po qd for 35 days relative to 1% methylcellulose-treated control; type: organism-based; set-up: dose 3 mg/kg, route oral; conditions: in vivo, 840 h; summary of the method: as §2
[23] = molecular target: T1, Glucocorticoid receptor (Homo sapiens) (UniProt P04150); assay: Agonist activity at glucocorticoid receptor in human […] cells assessed as suppression of vitamin D-induced osteocalcin production at 2 uM after 48 hrs by Gla-type osteocalcin ELISA relative to dexomethasone; type: cell-based
T1 sequence (whole entry): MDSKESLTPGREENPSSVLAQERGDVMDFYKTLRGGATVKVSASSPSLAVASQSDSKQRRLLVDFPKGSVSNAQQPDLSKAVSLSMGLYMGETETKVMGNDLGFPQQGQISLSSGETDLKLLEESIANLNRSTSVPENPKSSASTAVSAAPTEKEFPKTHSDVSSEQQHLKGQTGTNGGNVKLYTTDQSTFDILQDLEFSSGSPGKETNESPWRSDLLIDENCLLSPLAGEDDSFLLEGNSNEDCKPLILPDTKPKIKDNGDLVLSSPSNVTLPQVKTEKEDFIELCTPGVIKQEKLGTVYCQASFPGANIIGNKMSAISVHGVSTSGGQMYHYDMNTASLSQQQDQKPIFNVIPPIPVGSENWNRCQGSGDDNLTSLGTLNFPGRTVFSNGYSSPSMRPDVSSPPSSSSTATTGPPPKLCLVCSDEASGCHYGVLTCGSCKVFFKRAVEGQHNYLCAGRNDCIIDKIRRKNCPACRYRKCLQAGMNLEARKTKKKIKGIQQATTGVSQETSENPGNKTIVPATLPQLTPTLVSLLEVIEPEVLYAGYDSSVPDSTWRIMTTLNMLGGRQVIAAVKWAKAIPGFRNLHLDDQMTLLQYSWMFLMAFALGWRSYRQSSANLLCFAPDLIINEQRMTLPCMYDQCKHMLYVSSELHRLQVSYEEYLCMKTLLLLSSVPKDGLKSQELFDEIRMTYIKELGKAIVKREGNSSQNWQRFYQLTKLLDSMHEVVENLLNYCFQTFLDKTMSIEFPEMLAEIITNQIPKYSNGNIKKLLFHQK
Summary of the method: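 MG-63 human osteosarcoma cells plated at 20000/well in DMEM/F-12 with 1% charcoal-filtered FBS and 10 μg/mL vitamin C. Medium refreshed next day, then vitamin D (10 nM final) added with compound (2 × 10−6 to 10−10 M), duplicates. Incubated 48 h at 37 °C; supernatant osteocalcin measured by Gla-type ELISA. Vitamin D-only wells = 100%. Max efficacy at 2 μM is relative to dexamethasone (100%).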

C[C@]12C=CC(=O)C=C1CC[C@@H]1[C@@H]2[C@@H](O)C[C@@]2(C)[C@H]1CC[C@]2(O)C(=O)CO [PREDNISOLONE]
Activity (Mus musculus [1]): -22%
Activity (Mus musculus [2]): -13%
Activity (Mus musculus [3]): -18%
Activity (Mus musculus [4]): -9%
Activity (Mus musculus [5]): 703%
Activity (Mus musculus [6]): 36%
Activity (Mus musculus [7]): 103%
Activity (Mus musculus [8]): 62%
Activity (Mus musculus [9]): 54%
Activity (Mus musculus [10]): 30%
Activity (Mus musculus [11]): 44%
Activity (Mus musculus [12]): 39%
Activity (Mus musculus [13]): 226%
Activity (Mus musculus [14]): 21%
Activity (Mus musculus [15]): 71%
Activity (Mus musculus [16]): 30%
Activity (Mus musculus [17]): 68%
Activity (Mus musculus [18]): 48%
Activity (Mus musculus [19]): -90%
Activity (Mus musculus [20]): -55%
Activity (Mus musculus [21]): -78%
Activity (Mus musculus [22]): -43%
Emax [23]: 78%

Reference: ChEMBL document CHEMBL3124926, “Identification of highly efficacious glucocorticoid receptor agonists with a potential for reduced clinical bone side effects” (J Med Chem, 2014)
